Measurements as given in ChEMBL document CHEMBL1144761, “Bioactive polybrominated diphenyl ethers from the marine sponge Dysidea sp” (J Nat Prod, 2008).
Active and inactive are the calls of the source. No cut-off for these calls is given here.

Legend:
Streptomyces [1] = assay: Antibacterial activity against Streptomyces 85E assessed as bald phenotype at 5 ug/disk after 30 hrs by hyphae formation inhibition assay; format: functional; conditions: read-out: IZ
Procedure, shortened: (§1)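 Mycelial fragments spread on minimal medium ISP 4 agar to form a lawn; compound-impregnated 6 mm paper disks placed on surface; incubated 30 h at 30 °C. Zone diameter recorded as clear (growth and sporulation inhibited) or bald (substrate hyphae without aerial hyphae); >9 mm counted active. Stocks in DMSO or methanol; solvent negative control, surfactin positive control.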

Streptomyces [2] = assay: Antibacterial activity against Streptomyces 85E assessed as bald phenotype at 2.5 ug/disk after 30 hrs by hyphae formation inhibition assay; format: functional; conditions: read-out: IZ; procedure, shortened: as §1
Streptomyces [3] = assay: Antibacterial activity against Streptomyces 85E assessed as bald phenotype at 10 ug/disk after 30 hrs by hyphae formation inhibition assay; format: functional; conditions: read-out: IZ; procedure, shortened: as §1
Streptomyces [4] = assay: Antibacterial activity against Streptomyces 85E assessed as clear zone at 20 ug/disk after 30 hrs by hyphae formation inhibition assay; format: functional; conditions: read-out: IZ; procedure, shortened: as §1
MCF7 [5] = assay: Antiproliferative activity against human MCF7 cells; format: functional, cell-based
Procedure, shortened: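 MCF-7 cells grown in IMEM with 5% FBS and penicillin/streptomycin at 37 °C, 5% CO2, plated in 96-well plates with compounds in DMSO at five concentrations. After 2 days, glutaraldehyde-fixed, crystal violet-stained, dye solubilised in Triton X-100, A560 minus A405 read. % growth relative to day-0 and DMSO wells; IC50 read graphically from dose–response curve, triplicate.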

Streptomyces [6] = assay: Antibacterial activity against Streptomyces 85E assessed as clear zone at 10 ug/disk after 30 hrs by hyphae formation inhibition assay; format: functional; conditions: read-out: IZ; procedure, shortened: as §1
Streptomyces [7] = assay: Antibacterial activity against Streptomyces 85E assessed as clear zone at 5 ug/disk after 30 hrs by hyphae formation inhibition assay; format: functional; conditions: read-out: IZ; procedure, shortened: as §1
Streptomyces [8] = assay: Antibacterial activity against Streptomyces 85E assessed as clear zone at 2.5 ug/disk after 30 hrs by hyphae formation inhibition assay; format: functional; conditions: read-out: IZ; procedure, shortened: as §1
Streptomyces [9] = assay: Antibacterial activity against Streptomyces 85E assessed as bald phenotype at 20 ug/disk after 30 hrs by hyphae formation inhibition assay; format: functional; conditions: read-out: IZ; procedure, shortened: as §1
MCF7 [10] = assay: Cell cycle arrest in human MCF7 cells by accumulation at G1 phase at 10 uM by flow cytometry; format: functional, cell-based
Procedure, shortened: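 MCF-7 cells, 1 × 10^5 per well, held 2 days in serum-free, antibiotic-free, phenol red-free IMEM to induce G1 arrest. Compound or DMSO added 30 min before FBS to 5% final; serum-free wells as negative controls; U0126 50 µM comparator. After 24 h, cells fixed in ice-cold 80% ethanol, propidium iodide stained, phases measured by flow cytometry; n = 3.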

MCF7 [11] = assay: Cytotoxicity against human MCF7 cells at >10 uM; format: functional, cell-based

## Oc1c(Br)cc(Br)cc1Oc1ccc(Br)cc1Br
Streptomyces [1]
  zone of inhibition at 5 µg/disc: 12 mm
Streptomyces [2]
  zone of inhibition at 2.5 µg/disc: 10 mm
Streptomyces [3]
  zone of inhibition at 10 µg/disc: 13 mm
Streptomyces [4]
  zone of inhibition at 20 µg/disc: 13 mm
MCF7 [5]
  IC50: 8.9 µM

## Oc1c(Oc2ccc(Br)cc2Br)ccc(Br)c1Br
Streptomyces [1]
  zone of inhibition at 5 µg/disc: 13 mm
Streptomyces [2]
  zone of inhibition at 2.5 µg/disc: 10 mm
Streptomyces [3]
  zone of inhibition at 10 µg/disc: 14 mm
Streptomyces [4]
  zone of inhibition at 20 µg/disc: 13 mm
MCF7 [5]
  IC50: 7.23 µM

## Oc1c(Br)c(Br)cc(Br)c1Oc1ccccc1Br
Streptomyces [4]
  zone of inhibition at 20 µg/disc: 20 mm
Streptomyces [6]
  zone of inhibition at 10 µg/disc: 18 mm
MCF7 [5]
  IC50: 6.96 µM
Streptomyces [7]
  zone of inhibition at 5 µg/disc: 13 mm
Streptomyces [8]
  zone of inhibition at 2.5 µg/disc: 12 mm

## Oc1c(Br)cc(Br)c(Br)c1Oc1ccc(Br)cc1Br
Streptomyces [1]
  zone of inhibition at 5 µg/disc: 15 mm
Streptomyces [2]
  zone of inhibition at 2.5 µg/disc: 13 mm
Streptomyces [3]
  zone of inhibition at 10 µg/disc: 2 mm
Streptomyces [4]
  zone of inhibition at 20 µg/disc: 12 mm
Streptomyces [9]
  zone of inhibition at 20 µg/disc: 3 mm
Streptomyces [6]
  zone of inhibition at 10 µg/disc: 12 mm
MCF7 [5]
  IC50: 8.73 µM

## Oc1c(Br)ccc(Br)c1Oc1ccc(Br)cc1Br
Streptomyces [1]
  zone of inhibition at 5 µg/disc: 11 mm
Streptomyces [2]
  zone of inhibition at 2.5 µg/disc: 10 mm
Streptomyces [4]
  zone of inhibition at 20 µg/disc: 14 mm
Streptomyces [6]
  zone of inhibition at 10 µg/disc: 13 mm
MCF7 [5]
  IC50: 6.89 µM

## COc1c(O)c(Oc2ccc(Br)cc2Br)c(Br)c(Br)c1Br
Streptomyces [1]
  zone of inhibition at 5 µg/disc: 11 mm
Streptomyces [2]
  zone of inhibition at 2.5 µg/disc: 10 mm
Streptomyces [3]
  zone of inhibition at 10 µg/disc: 12 mm
Streptomyces [9]
  zone of inhibition at 20 µg/disc: 12 mm
MCF7 [5]
  IC50: 8.69 µM

## Oc1cc(Br)cc(Br)c1Oc1ccc(Br)cc1Br
MCF7 [10]
  Activity: Active
MCF7 [11]
  Activity: Active
Streptomyces [4]
  zone of inhibition at 20 µg/disc: 20 mm
Streptomyces [6]
  zone of inhibition at 10 µg/disc: 17 mm
MCF7 [5]
  IC50: 2.84 µM
Streptomyces [7]
  zone of inhibition at 5 µg/disc: 16 mm
Streptomyces [8]
  zone of inhibition at 2.5 µg/disc: 13 mm

## Oc1c(Br)c(Br)c(Br)c(Br)c1Oc1ccc(Br)cc1Br
Streptomyces [1]
  zone of inhibition at 5 µg/disc: 12 mm
Streptomyces [2]
  zone of inhibition at 2.5 µg/disc: 12 mm
Streptomyces [4]
  zone of inhibition at 20 µg/disc: 15 mm
Streptomyces [6]
  zone of inhibition at 10 µg/disc: 13 mm
MCF7 [5]
  IC50: 9.48 µM

## Oc1c(Br)c(Br)cc(Br)c1Oc1ccc(Br)cc1Br
Streptomyces [1]
  zone of inhibition at 5 µg/disc: 11 mm
Streptomyces [2]
  zone of inhibition at 2.5 µg/disc: 10 mm
Streptomyces [3]
  zone of inhibition at 10 µg/disc: 13 mm
Streptomyces [9]
  zone of inhibition at 20 µg/disc: 14 mm
MCF7 [5]
  IC50: 7.52 µM
